Assay results collected from several papers.
Each line is one published result; the experiments were not run side by side.
Medium: plasma

COc1ccc([C@@H]2CN(C(=O)[C@@H](O)CO)C[C@@]2(C)[C@@H](C)O)cc1OC1CN(c2ccc(C)cn2)C1  AUC(0-t) (human; oral, 1.5 mg, single dose, healthy volunteers): 467 ng·h/mL
CO[C@@H]1[C@H](OC(=O)N2CC(CCN3CCOCC3)C2)CC[C@]2(CO2)[C@H]1[C@@]1(C)O[C@@H]1CC=C(C)C  AUC(0-t) (human; subcutaneous, 0.2 mg, single dose, healthy volunteers): 0.24 ng·h/mL
COc1cc(N2CCC(N3CCN(C)CC3)CC2)ccc1Nc1ncnc(Nc2ccccc2S(=O)(=O)C(C)C)n1  AUC(0-t) (human; oral, 75 mg, multiple doses, patients): 3810 ng·h/mL
COCCOc1cnc2ccn([C@H](C)c3nnc4c(F)cc(-c5cnn(C)c5)cn34)c(=O)c2c1  AUC(0-t) (human; oral, 50 mg, multiple doses, once daily, patients): 6940 ng·h/mL
CC(C)n1cc(C#N)c2cc(-n3cc(C(=O)O)cn3)ccc21  AUC(0-t) (human; oral, 50 mg, single dose, fasted, healthy volunteers): 6980 ng·h/mL
CO[C@H]1CC[C@H](N2C(=O)CNc3ncc(-c4ccc(C(C)(C)O)nc4)nc32)CC1  AUC(0-t) (human; oral, 45 mg, patients): 1500 ng·h/mL
CCCCC1=NC2(CCCC2)C(=O)N1Cc1ccc(-c2ccccc2S(=O)(=O)Nc2noc(C)c2C)c(COCC)c1  AUC(0-t) (human; oral, 800 mg, single dose, fasted, healthy volunteers): 138000 ng·h/mL
CCNCCCNC/C=C\CNCCCNCC  AUC(0-t) (human; intravenous, 200 mg, patients, infusion): 1330 ng·h/mL
FC(F)(F)c1ccc(CNc2ccc(Cc3c[nH]c4ncc(Cl)cc34)cn2)cn1  AUC(0-t) (human; oral, 1000 mg, multiple doses, patients): 14000 ng·h/mL
Cc1nc(NC(=O)N2CCC[C@H]2C(N)=O)sc1-c1ccnc(C(C)(C)C(F)(F)F)c1  AUC(0-t) (human; oral, 400 mg, patients): 40700 ng·h/mL
C[C@@]1(c2cc(NC(=O)c3ccc(C#N)cn3)ccc2F)C=CSC(N)=N1  AUC(0-t) (human; oral, 3 mg, single dose): 231 ng·h/mL
CC(C)(O)c1ccccc1-c1ccc2[nH]c(/C=C/c3ccc(C(F)(F)F)cc3)nc2c1  AUC(0-t) (male human; oral, 1 mg, single dose, fasted): 83 ng·h/mL
